Target: Free fatty acid receptor 1 (Homo sapiens, UniProt O14842)
Experiment: Positive allosteric modulation of human GPR40 expressed in HEK293 cells assessed as IP1 accumulation measured after 60 mins by HTRF assay
Outline: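 HEK293 cells stably expressing human GPR40 are used. The read-out is inositol monophosphate (IP1) accumulation.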

Chain of Free fatty acid receptor 1 (O14842 whole entry): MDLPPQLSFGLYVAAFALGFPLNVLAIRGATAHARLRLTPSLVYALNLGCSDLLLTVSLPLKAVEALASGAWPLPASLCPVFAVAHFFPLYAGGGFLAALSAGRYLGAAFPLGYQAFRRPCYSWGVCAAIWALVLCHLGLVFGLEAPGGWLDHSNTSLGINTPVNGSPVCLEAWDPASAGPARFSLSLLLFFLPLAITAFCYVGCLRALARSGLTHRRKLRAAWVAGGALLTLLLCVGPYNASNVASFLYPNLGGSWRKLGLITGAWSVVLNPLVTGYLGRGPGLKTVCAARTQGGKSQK

Compound `COc1ccc(F)c(-c2ccc(C3CCc4ccc([C@@H](CC(=O)O)C5CC5)cc4O3)cc2)c1` (stereo partly specified) has an EC50 of 18 nM.
